Assay outcomes (PubChem)
FLuc stim CS: affects firefly luciferase, flagging false hits in luciferase stimulation screens | P08659 | ATPlite luciferase biochemical, luminescence, 10 min; 0 = ATP-free wells, 1 = DMSO control | activation factor at 10 µM | 200,000 tested, under 10 active;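 active = luciferase activation factor, scaled between plate controls, of at least 2 with compound at 10 µM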
Target sequence (P08659 whole entry, looked up): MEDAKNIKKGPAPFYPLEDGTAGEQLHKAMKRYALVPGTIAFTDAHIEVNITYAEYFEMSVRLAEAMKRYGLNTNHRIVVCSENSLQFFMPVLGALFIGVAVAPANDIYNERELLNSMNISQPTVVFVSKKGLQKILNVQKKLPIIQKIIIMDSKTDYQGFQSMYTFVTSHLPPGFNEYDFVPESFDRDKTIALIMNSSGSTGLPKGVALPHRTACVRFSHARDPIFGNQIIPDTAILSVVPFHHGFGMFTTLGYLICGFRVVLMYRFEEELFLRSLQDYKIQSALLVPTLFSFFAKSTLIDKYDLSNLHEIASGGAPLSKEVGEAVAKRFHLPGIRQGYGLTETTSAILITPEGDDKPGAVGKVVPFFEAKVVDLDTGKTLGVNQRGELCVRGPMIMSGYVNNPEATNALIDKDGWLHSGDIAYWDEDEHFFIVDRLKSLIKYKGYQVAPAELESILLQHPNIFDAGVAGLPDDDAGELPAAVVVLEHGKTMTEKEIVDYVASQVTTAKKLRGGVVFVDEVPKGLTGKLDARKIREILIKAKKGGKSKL
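System: cell-free luciferase reagent; medium: PBS as buffer for the ATP substrate; doses: test compounds dosed from 2 mM stocks in 100% DMSO; incubation: 10 min, room temperature; measured by: luminescence from luciferase reaction; read-out: luciferase activation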
PPC-1+TRAIL kill: kills PPC-1 cancer cells in the presence of TRAIL | 0.41% of 220,000 active | PPC-1 cells + TRAIL, ATPLite viability luminescence | cell killing (% activity), % at 4 µM or 5 µM | AID 1443;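 active = cell killing above 50% in the first pass at 4 µM, then a duplicate retest at 5 µM averaging 50% or more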;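 also: plate controls were cells with TRAIL plus DMSO for no effect and medium-only wells lacking cells for full effect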
FLuc inhib CS: counter-screen for luciferase assay inhibitors: firefly luciferase inhibition. P08659. ATPLite firefly luciferase biochemical luminescence, 10 min. inhibition, % at 10 µM. 1.5% of 200,000 active;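 active = inhibition above about 50% when tested at 10 µM, limit read from the data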
TRAIL sens C8: caspase-8 TRAIL sensitization | NB7+C8 cells + TRAIL, ATPlite viability luminescence | inhibition (viability loss, TRAIL sensitization), % at 10 µM | 1% of 360,000 active;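 active = compounds causing at least 50% loss of cell viability in the single-dose screen, relative to plate controls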
The depositor's hits bear a star; . = no result shown. Only some compounds are listed: those with a hit (about 1.6% of all), similar ones and a draw of the others.

SMILES | FLuc stim CS | PPC-1+TRAIL kill | FLuc inhib CS | TRAIL sens C8
COc1ccc(-c2noc(CCC(=O)NC3CCCCC3)n2)cc1OC | 1 | 13 | 1 | 1
CC[C@]12c3[nH]c4ccc(Cl)cc4c3CCN1C(=O)[C@@H](CC(=O)NCc1cccc(C(F)(F)F)c1)C[C@@H]2C(=O)N1CCN(C(=O)c2ccco2)CC1 | . | . | . | 61*
O=C(Nc1ccccc1)c1cccc(N2C(=O)CCC2=O)c1 | 1.1 | -8 | -8 | -5
O=C(Nc1ccc(N2CCCCC2)c(Cl)c1)c1ncn[nH]1 | 0.4 | 22 | 57* | 34
Cc1ccc(C(=O)N/C(=C\c2ccc(-c3ccccc3[N+](=O)[O-])o2)C(=O)NCCCN2CCOCC2)cc1 | . | . | . | 56*
CC(C)(C)c1ccc(-c2nc3[nH]c(=O)cc(NC(=O)c4ccco4)n3n2)cc1 | . | . | . | 62*
Cc1ccn(-c2ccc(NC(=O)c3cccs3)cc2)n1 | . | . | . | 55*
Cc1cc(C)n(-c2nc(Nc3ccccc3)nc(-n3nc(C)cc3C)n2)n1 | 1 | -12 | -1 | -12
C=CCOC(=O)c1sc(NC(=O)c2ccco2)nc1C | 0.4 | 48 | 58* | 50*
N#CC1=C(N)N2C(=C(C#N)C1c1cccc(Br)c1)Nc1ccccc12 (configuration not stated) | 1.1 | 28 | -6 | 53*
CN(C)CCCN(C(=O)/C=C/c1cccs1)c1nc2c(F)cccc2s1 | 1 | 14 | 4 | 55*
COc1cccc(/C=C2\CCc3ccccc3C2=O)c1 | . | -6 | . | 82*
O=C(Nc1ccncc1)C1COc2ccccc2O1 (configuration not stated) | 1 | 18 | -2 | 10
Cc1ccccc1Nc1nc(N)nc(CN(C)c2ccccc2)n1 | 1 | 36 | -5 | -1
Cc1cc2nc(-c3ccc(SCC(=O)NC(C)C)nc3)[nH]c2cc1C | 0.5 | 30 | 51* | .
O=C(O)/C=C/C(=O)Nc1ccc(-c2ccccc2)cc1 | 0.5 | 18 | 53* | 9
O=C(N/N=C/c1ccccn1)c1ccco1 | 0.9 | 17 | 6 | 31
CCCS(=O)(=O)NC(=O)C1(C)CCN(C(=O)c2ccccc2OC(F)(F)F)C1 (configuration not stated) | . | . | . | -6
CC(C)Oc1ccc(C(=O)NC2=NCCS2)cc1 | 0.3 | 34 | 75* | 59*
COc1ccc(NC(=O)Nc2nc(C(N)Cc3ccc(C(F)(F)F)cc3)cs2)cc1 (configuration not stated) | . | . | . | 48
CC(C)CC(=O)Nc1cccc(-c2cn3ccsc3n2)c1 | 0.5 | 34 | 48 | 11
COc1cc(C(=O)O/N=C(\N)c2ccccn2)cc(OC)c1OC | . | -1 | . | -15
COc1cccc(/C=N/Nc2ccc([N+](=O)[O-])cn2)c1O | . | . | . | 60*
O=C(CCl)N(c1ccccc1)c1c[nH]c2ccccc12 | 1.1 | 11 | -9 | 98*
COc1ccc(C(=O)/C=C/c2ccc(O)cc2)cc1 | 0.4 | -1 | 55* | 32
SMILES | FLuc stim CS | PPC-1+TRAIL kill | FLuc inhib CS | TRAIL sens C8
COc1ccc(/C(N)=N/OC(=O)c2ccc3c(c2)OCO3)cc1OC | 0.4 | 49 | 62* | 82*
Fc1ccccc1CN1CCCCCCC1 | 1 | 16 | -2 | -2
CCOC(=O)C1CCN(CC(O)COc2ccc(C(=O)CC)cc2)CC1 (configuration not stated) | 1 | 8 | -4 | -3
COc1ccc(-c2nc(SCC(=O)N(CC(C)C)c3c(N)n(Cc4ccccc4)c(=O)[nH]c3=O)n[nH]2)cc1 | . | . | . | 51*
O=C(Nc1ccc2nc(-c3ccco3)[nH]c2c1)c1cccs1 | 0.2 | 26 | 77* | 55*
COc1ccc(C(=O)OC(C)CN2CCOCC2)cc1 (configuration not stated) | . | . | . | -13
N/C(=N\OC(=O)c1cccs1)c1cccc([N+](=O)[O-])c1 | 0.1 | 3 | 87* | 2
O=c1[nH]c(/C=C/c2ccccn2)nc2ccccc12 | . | . | . | 30
Cc1nc2ccc(-c3nc4ccc(N)cc4[nH]3)cc2[nH]1 | 0.2 | 47 | 78* | 38
CCOc1ccc(C(=O)Nc2ccc3[nH]ncc3c2)cc1 | . | . | . | 72*
O=C(CCl)Nc1ccc(Oc2cnc3ccccc3n2)cc1 | 1 | -19 | -5 | 93*
CCOc1ccc(CNC(=O)c2cccc(NC(=O)C3=C(C)OCCS3)c2)cc1 | . | . | . | -14
Cc1ccc(-n2[nH]c(C)c(C=Nc3ccc4[nH]c(=O)[nH]c4c3)c2=O)cc1C | 1 | 40 | 4 | 51*
COc1ccc(-c2csc(NCc3ccco3)n2)cc1 | 0.3 | 23 | 72* | 17
Cc1ccc(CC(=O)Nc2ccc(Cl)cn2)cc1 | . | . | . | 3
O=C(C#Cc1ccccc1)c1ccccc1 | . | . | . | 93*
Cc1c(N(C)CS(=O)(=O)O)c(=O)n(-c2ccccc2)n1C | . | . | . | 6
CC1CN(C(=O)c2ccncc2)CC(C)O1 (configuration not stated) | 1 | 21 | -4 | .
O=C(Nc1ccccc1N1CCCC1)c1ccc([N+](=O)[O-])o1 | . | . | . | 22
O=C(/C=C/c1cccs1)Nc1ccc(N2CCOCC2)c(S(=O)(=O)Nc2ccccc2Cl)c1 | 1 | -5 | -4 | 5
CC(C)OC(=O)c1sc2nc(-c3ccccc3)ccc2c1N | 0.3 | 32 | 73* | 54*
CC1(Cc2ccc(Cl)cc2)C(=O)Nc2ccc(S(=O)(=O)NC3CCCCC3)cc21 (configuration not stated) | . | . | . | 7
O=C(Cn1cc([N+](=O)[O-])cn1)NCc1ccccc1Cl | . | . | . | 15
CCCCC[C@@H](C)N1C[C@H](COCc2ccccc2)Oc2cc(N3CC[C@@H](N(C)C)C3)ccc2S1(=O)=O | . | . | . | 77*
O=C1C(Cl)=C(NCc2cccnc2)C(=O)c2ccccc21 | . | . | . | 80*
SMILES | FLuc stim CS | PPC-1+TRAIL kill | FLuc inhib CS | TRAIL sens C8
CN(C)C(=O)c1cccc(COc2ccc(N3C(N)=NC(N)=NC3(C)C)cc2Cl)c1 | . | . | . | 83*
CCN(CC)C(=O)COc1ccc(/C(C)=N/NC(=O)c2ccccc2O)cc1 | 0.4 | 36 | 63* | 35
Cc1nc2nc(-c3ccc(F)cc3)cn2nc1C | . | . | . | 21
Cc1cc(/C=N/n2c(COc3ccccc3)nc3ccccc3c2=O)c(O)c([N+](=O)[O-])c1 | 0.8 | 5 | 23 | 51*
COc1cccc(NC(=O)CSc2nnc(-c3ccc(C)cc3)o2)c1 | 1.1 | 57* | -5 | 14
COc1ccccc1-c1nnc(Nc2nc3c(OC)cccc3s2)o1 | 0.9 | 7 | 12 | 30
O=C1NC(c2ccc3c(c2)OCO3)Nc2ccccc21 (configuration not stated) | 1.1 | 71* | -6 | 26
CC(=O)NS(=O)(=O)c1ccc(NC(=O)c2ccccn2)cc1 | 1 | 4 | 1 | 15
COc1cc2c(cc1OC)CN(c1nc(CN3CCOCC3)nc3sc4c(c13)CCCC4)CC2 | 1.1 | -8 | -6 | -2
O=C(CSc1ccc(-c2cccc([N+](=O)[O-])c2)nn1)N1CCCC1 | 1 | 26 | 2 | -1
OC(CNCc1ccccc1F)(c1ccc(F)cc1)c1ccc(F)cc1 | 1 | -8 | 0 | -4
CCOC(=O)Cc1csc(NC(=O)CCc2ccccc2)n1 | . | . | . | 8
